# Screening data from PubChem.
# EP2 mod: EP2 receptor (human) modulation; P43116; EP2-expressing cells, cAMP HTRF FRET, PGE2 co-stimulation; induction, % at 25 µM; 0.83% of 260,000 active; AID 940;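 active means compounds whose cAMP rise, as percent of the full-agonist control response, exceeds 60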;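 further: rat C6 glioma line stably carrying human EP2 under a CMV promoter; the protocol text gives 20 µM as final concentration; 100% = response of wells given 1 µM PGE2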
# NPY2 pot ag: potentiators or agonists of human neuropeptide Y receptor Y2 | cells expressing NPY-Y2, potentiator/agonist read-out | activation, % at 3.6 µM | 0.45% of 220,000 active | AID 1359; in the data active means activation above about 27%;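 further: cells stimulated with NPY near EC25 plus isoproterenol at EC100; 0% = vehicle plus submaximal agonist and 100% = vehicle plus saturating agonist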
# Target sequence (P49146 whole entry, looked up): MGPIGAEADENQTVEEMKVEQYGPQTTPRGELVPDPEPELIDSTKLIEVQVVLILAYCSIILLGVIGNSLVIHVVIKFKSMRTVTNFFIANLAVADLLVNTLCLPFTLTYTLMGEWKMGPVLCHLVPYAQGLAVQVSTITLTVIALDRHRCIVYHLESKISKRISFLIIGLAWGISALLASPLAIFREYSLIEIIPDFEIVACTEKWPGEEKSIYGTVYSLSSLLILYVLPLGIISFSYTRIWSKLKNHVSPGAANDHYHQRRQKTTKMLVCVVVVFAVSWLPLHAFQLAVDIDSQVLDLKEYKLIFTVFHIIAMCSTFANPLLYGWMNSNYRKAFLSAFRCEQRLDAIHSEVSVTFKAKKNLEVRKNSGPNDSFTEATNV
# NPY-Y1 antag: antagonists of human neuropeptide Y receptor Y1; P25929; AID 1040; 1% of 200,000 active; inhibition, % at 3.6 µM; HEK293-CNG Y1 cells, membrane potential fluorescence; NPY at EC95, then isoproterenol;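 active means inhibition above the campaign mean inhibition of all tested compounds plus 3 SD, cut at about 20% in these data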;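 further: 0% = DMSO wells given NPY plus isoproterenol and 100% = isoproterenol alone without NPY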
#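 Test system: HEK293 cells co-expressing NPY Y1 receptor and cyclic-nucleotide gated channel; Also added: NPY (25 nM), isoproterenol (1 µM), Ro 20-1724 (25 µM); Compound dosing: one concentration, 3.6 µM, in 0.4% DMSO; Timing: dye 3 h, compound 60 min room temperature, stimulation 45 min; Technique: Membrane-potential fluorescent dye readout.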
# NPY Y2 blocker: NPY-Y2 (human) receptor antagonism | NPY-Y2 expressing cells, antagonist mode | inhibition, % at 2.7 µM | 0.99% of 140,000 active | AID 793; in the data active means inhibition above about 17%;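 further: 0% = vehicle with agonist challenge and 100% = reference antagonist with challenge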
# NPY-Y1 PAM-ag: potentiators or agonists of human neuropeptide Y receptor Y1; P25929; NPY-Y1 expressing cells, potentiator/agonist activation; activation, % at 3.6 µM; 0.37% of 220,000 active; AID 1304; in the data active means activation above about 33%, passing the limit was not always enough;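 further: cells stimulated with NPY at EC10 then isoproterenol at EC100; 0% = low agonist plus stimulus and 100% = saturating agonist plus stimulus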
# EP2 antag: EP2 receptor (human) inhibition | inhibition, % at 25 µM | AID 1422 | P43116 | 0.52% of 260,000 active | C6 glioma cells expressing human EP2, cAMP TR-FRET; cells stimulated with saturating PGE2;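 active means percent inhibition above 40 after rounding to a whole number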;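 further: rat C6 glioma host cells with rolipram phosphodiesterase inhibitor present; the protocol text gives 20 µM as final concentration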
# The depositor's hits bear a star; / = not tested or not shown; ! = repeats disagree. Only some compounds are listed: those with a hit (about 2.8% of all), similar ones and a draw of the others.
SMILES,EP2 mod,NPY2 pot ag,NPY-Y1 antag,NPY Y2 blocker,NPY-Y1 PAM-ag,EP2 antag
Cc1c(C(=O)Oc2cccc3ccccc23)cnn1-c1ccccc1,-4,4,-1,18*,-22,7
CCCC(=O)N1CCc2cc(-c3csc(NC(=O)CCc4ccccc4)n3)ccc21,-28,/,/,/,/,11
CCOc1ccccc1OCCN1CCC(Cc2ccccc2)CC1,-34,-10,26*,17*,-29,10
CCCCOC(=O)C1=C(N)N2C(=O)C(C)SC2=C(C(=O)OCC)C1c1ccc(O)c(OC)c1 (centres undefined),2,-21,/,/,20,10
COc1cccc(OC)c1C(=O)N1CCN(Cc2cccc(C)c2)CC1,-53,/,/,/,/,11
CC(C)NCC(O)COc1cccc2[nH]ccc12 (centres undefined),8,106*,-15,/,113*,10
COc1ccc(-c2cc3nccc(C4CCN(C(=O)OC(C)(C)C)CC4)n3n2)cc1OC,80*,/,/,/,/,/
O=C(O)c1ccncc1.O=C(O)c1ccncc1.[NH2-].[NH2-].[Pt],-14,/,/,/,/,51*
Cc1ccc(-n2c(C)cc(C=C(C#N)C#N)c2C)cc1,46,-13,32*,18*,-25,23
CC(=O)SC(C[N+](=O)[O-])c1cn(C(C)=O)c2ccccc12 (centres undefined),-9,-11,-5,-1,-19,81*
Clc1ccc(-c2nc3ccccc3n2OCc2ccccc2)cc1,63*,-8,6,0,-12,2
CCOc1ccc(/C=c2\sc3nc(-c4ccco4)nn3c2=O)cc1OCC,75*,0,8,1,-3,8
COc1ccc(NC(=O)[C@@H]2C=CCN2C(=O)c2ccco2)cc1,-23,/,/,/,/,/
Cc1ccc(C(=O)NC(=S)Nc2ccc3c(c2)OCCO3)c(C)c1,-13,-23,22*,8,-17,14
CCc1ccc(OCc2nnc(SCC(=O)OC(C)C)o2)cc1,14,/,/,/,/,4
COc1cc(C)c(CNC(=O)c2cnc(SC)nc2)cc1C(C)C,19,/,/,/,/,6
O=[N+]([O-])c1ccc(Sc2cccc[n+]2[O-])c2nonc12,-48,10,/,/,21,116*
CCC(=O)c1ccc2c(c1)N(CCCN(C)C)c1ccccc1S2,16,/,/,/,/,26
Cc1cc(C)nc(/N=c2/ssnc2Cl)c1,-4,-1,11,5,14,11
COCCn1c(SCC(=O)N2c3ccccc3CCc3ccccc32)nc2cccnc21,4,/,/,/,/,4
CC1CCCN(CC(O)c2ccc3c(c2)CCCN3C(=O)C2CC2)C1 (centres undefined),-15,/,/,/,/,5
COC(=O)c1ccc(NC(=O)Cn2nc3n(C)c4ccccc4n3c(=O)c2=O)cc1,-38,/,/,/,/,6
Cn1cc(C(=O)O)c(=O)c2ccc(Cl)cc21,-27,/,/,/,/,4
CN1CCN(CC(=O)N2CCn3c4c(c5cc(C6CCCCC6)ccc53)CCCC42)CC1 (centres undefined),-34,23,-9,1,2,91*
O=C(CCl)Nc1ccccc1Sc1ccccc1,64*,-4,7,1,18,15
SMILES,EP2 mod,NPY2 pot ag,NPY-Y1 antag,NPY Y2 blocker,NPY-Y1 PAM-ag,EP2 antag
CC1(C)CC(Nc2ccc(Nc3ccccc3)cc2)CC(C)(C)N1,-57,15,/,/,15,60*!
O=C(CCCl)N1c2ccccc2Sc2ccccc21,70*,/,/,/,/,6
O=[N+]([O-])c1ccc(/C=N/Nc2ccc3ccccc3c2)o1,-61,66*,-19,-10,76*,12
OCc1nc2ccccc2n1CC(O)COc1ccc(Cl)cc1Cl (centres undefined),-89,/,/,/,/,13
CC(=O)N(CCC(Cc1ccccc1)c1ccc2c(c1)OCO2)Cc1ccc(Cl)cc1 (centres undefined),21,-18,12,9,-7,10
Cc1ccc2nc(N3C(=O)C(O)=C(C(=O)c4ccc(C)o4)C3c3ccco3)sc2c1 (centres undefined),14,/,/,/,/,49*
CC(C)NC(=O)c1onc(CSc2ccccc2)c1C(=O)O,8,-9,8,5,-33,15
c1ccc(OCCOCCN2CCN(C(c3ccccc3)c3ccccc3)CC2)cc1,61*,-11,16,11,-8,7
COc1ccc(/C=C/C(=O)NCCCc2ccccc2)cc1,-74,1,15,11,-25,11
CN1CCN(CCCCC(=O)c2ccccc2)CC1,14,-10,4,2,6,14
CCOC(=O)CSc1nnc2c3ccccc3nc(Cc3ccccc3)n12,65*,/,/,/,/,9
COc1ccc(C(=O)c2coc3ccc(O)c(CN4CCCCC4)c23)cc1,4,-34,20*,25*,-87,14
CCCC(c1nnnn1C(C)(C)C)N1CCN(c2ccccc2)CC1 (centres undefined),11,-1,21*,/,15,11
CCOC(=O)c1cc(C)sc1NC(=S)Nc1ccccc1,65*,4,-2,2,4,9
CC(=O)Nc1ccc(S(=O)(=O)NCCSCc2cccc(Cl)c2)cc1,-59,7,-9,5,11,4
COc1nc(Cc2ccc(Cl)cc2)nc2ccccc12,-24,-8,4,/,-12,5
CN1CCc2c(sc3c2C(=O)NC(c2cccs2)N3)C1 (centres undefined),-5,2,-9,-1,-3,21
O=C(O)CCN1CN(CCC(=O)O)c2ccccc21,-7,/,/,/,/,9
O=C(c1ccccc1)c1ccccc1N1C(=O)C=CC1=O,-49,1,/,/,14,45*
CCOc1ccc2[nH]c(=O)c(CN(Cc3ccco3)Cc3nnnn3C3CCCC3)cc2c1,64*,/,/,/,/,14
CCOC(=O)Cn1c(=O)oc2cc(S(=O)(=O)Nc3cccc(C)c3)ccc21,-9,43*,-6,-4,32*,12
CN(C)Cc1cc(C(C)(C)C)cc(C(C)(C)C)c1O,10,3,/,/,9,11
CCN(CC)S(=O)(=O)c1ccc(Cl)c(NC(=O)c2ccccc2C)c1,63*,3,0,1,13,9
Cc1cnc(C)c(N2CCC(C(=O)NCC3CC3)CC2)n1,-18,/,/,/,/,13
COc1ccc(C2NC(=O)CCC2NC(=O)CCn2nnc3ccccc32)c(OC)c1 (centres undefined),9,/,/,/,/,7
O=C1C(=O)c2c(C(=O)c3ccccc3)coc2-c2ccccc21,-33,7,-2,0,-13,45*
CCCN1Cc2cccc(C(=O)Nc3ccc4c(c3)OCO4)c2C1=O,20,5,1,2,-8,/
O=C(COC(=O)c1c2c(nc3ccccc13)CCCC2)Nc1ccc2c(c1)OCO2,46,-8,20*,17*,-2,19
